Experimental data published in ChEMBL document CHEMBL1128440 (J Med Chem, 1995).
Several values for one entry are separate records, joined by “and”; a condition that tells them apart may be missing. Equal entries are not always repeated.

Columns and labels:
[1] = biological target: T1, Progesterone receptor (Homo sapiens) (UniProt P06401); assay: Nonspecific binding affinity against progesterone receptor was estimated relative to compound R5020
T1 sequence (whole entry): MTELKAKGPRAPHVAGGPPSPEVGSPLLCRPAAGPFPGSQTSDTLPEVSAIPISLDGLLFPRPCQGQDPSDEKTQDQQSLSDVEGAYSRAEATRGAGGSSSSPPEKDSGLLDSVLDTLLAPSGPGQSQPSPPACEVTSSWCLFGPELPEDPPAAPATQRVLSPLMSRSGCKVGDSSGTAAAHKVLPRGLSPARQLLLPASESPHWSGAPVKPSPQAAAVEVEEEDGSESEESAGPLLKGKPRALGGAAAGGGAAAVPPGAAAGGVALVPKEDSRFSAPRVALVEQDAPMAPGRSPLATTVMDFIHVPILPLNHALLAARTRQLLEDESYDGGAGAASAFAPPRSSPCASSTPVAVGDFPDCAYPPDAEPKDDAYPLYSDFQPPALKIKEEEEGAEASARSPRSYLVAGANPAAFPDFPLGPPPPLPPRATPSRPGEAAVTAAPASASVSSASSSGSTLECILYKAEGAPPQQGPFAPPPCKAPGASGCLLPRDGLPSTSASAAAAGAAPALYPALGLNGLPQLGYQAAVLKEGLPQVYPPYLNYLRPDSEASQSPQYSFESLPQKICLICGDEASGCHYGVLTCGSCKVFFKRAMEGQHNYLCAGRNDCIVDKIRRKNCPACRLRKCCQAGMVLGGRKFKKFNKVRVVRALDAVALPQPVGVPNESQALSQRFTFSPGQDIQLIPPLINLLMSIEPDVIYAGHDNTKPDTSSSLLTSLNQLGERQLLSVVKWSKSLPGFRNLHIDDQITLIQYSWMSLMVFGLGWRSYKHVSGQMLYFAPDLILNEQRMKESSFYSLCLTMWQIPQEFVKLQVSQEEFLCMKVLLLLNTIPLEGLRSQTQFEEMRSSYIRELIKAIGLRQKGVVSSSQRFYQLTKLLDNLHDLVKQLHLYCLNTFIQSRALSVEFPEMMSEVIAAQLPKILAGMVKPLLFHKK

[2] = biological target: T1, Progesterone receptor (Homo sapiens); assay: Relative binding affinity against progesterone receptor at 0 degree Celsius determined in a competitive radiometric binding assay (R5020=100%).
How it was run: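 Competitive radiometric binding at 0 °C against tritium-labeled R5020 as the standard (RBA = 100). Values are the average of two experiments.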

[3] = species: Rattus norvegicus; assay: Tissue biodistribution into estrogen-primed immature female rat lung at 1 hr time interval; assay type: ADME, organism-based; details: in vivo
How it was run: (§1)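 Immature female Sprague-Dawley rats (25 days old, ≈50 g, five per time point) primed with estradiol, 5 μg sc daily for 2 days in 50% ethanol/sunflower seed oil, used 24 h after the last injection. The 18F-labeled ligand was given iv by tail vein in 10% ethanol/saline. Decapitated at 1 or 3 h; blood and organs weighed and gamma-counted. Reported as %ID/g ± SD, n = 5.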

[4] = species: Rattus norvegicus; assay: Tissue biodistribution into estrogen-primed immature female rat ovaries at 1 hr time interval; assay type: ADME, organism-based, Female gonad; details: in vivo; how it was run: as §1
[5] = species: Rattus norvegicus; assay: Tissue biodistribution into estrogen-primed immature female rat uterus/blood at 1 hr time interval; assay type: ADME, organism-based; details: in vivo; how it was run: as §1
[6] = species: Rattus norvegicus; assay: Tissue biodistribution into estrogen-primed immature female rat uterus at 1 hr time interval; assay type: ADME, organism-based; details: in vivo; how it was run: as §1
[7] = species: Rattus norvegicus; assay: Tissue biodistribution into estrogen-primed immature female rat blood at 1 hr time interval; assay type: ADME, organism-based; details: in vivo; how it was run: as §1
[8] = species: Rattus norvegicus; assay: Tissue biodistribution into estrogen-primed immature female rat kidney at 1 hr time interval; assay type: ADME, organism-based; details: in vivo; how it was run: as §1
[9] = species: Rattus norvegicus; assay: Tissue biodistribution into estrogen-primed immature female rat bone at 1 hr time interval; assay type: ADME, organism-based, Bone element; details: in vivo; how it was run: as §1
[10] = species: Rattus norvegicus; assay: Tissue biodistribution into estrogen-primed immature female rat muscle at 1 hr time interval; assay type: ADME, organism-based; details: in vivo; how it was run: as §1
[11] = species: Rattus norvegicus; assay: Tissue biodistribution into estrogen-primed immature female rat uterus/muscle at 1 hr time interval; assay type: ADME, organism-based; details: in vivo
[12] = biological target: T1, Progesterone receptor (Homo sapiens); assay: Binding selectivity index as the ratio of RBA value to that of NSB value.
How it was run: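 BSI calculated as the ratio of RBA to NSB.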

[13] = species: Rattus norvegicus; assay: Tissue biodistribution into estrogen-primed immature female rat liver at 1 hr time interval; assay type: ADME, organism-based; details: in vivo; how it was run: as §1
[14] = species: Rattus norvegicus; assay: Tissue biodistribution into estrogen-primed immature female rat brain at 1 hr time interval; assay type: ADME, organism-based; details: in vivo; how it was run: as §1
[15] = species: Rattus norvegicus; assay: Tissue biodistribution into estrogen-primed immature female rat fat at 1 hr time interval; assay type: ADME, organism-based, Adipose tissue; details: in vivo; how it was run: as §1
[16] = Partition coefficient (logP); assay type: physicochemical; details: octanol/water
How it was run: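 log P(o/w) (octanol/water) estimated by a reversed-phase HPLC method.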

Row | Structure (SMILES) | NSB [1] | RBA [2] | Injected dose/g [3] [%] | Injected dose/g [4] [%] | Uterus to blood concentration ratio [5] [%] | Injected dose/g [6] [%] | Injected dose/g [7] [%] | Injected dose/g [8] [%] | Injected dose/g [9] [%] | Injected dose/g [10] [%] | Uterus to muscle uptake ratio [11] [%] | BSI [12] | Injected dose/g [13] [%] | Injected dose/g [14] [%] | Injected dose/g [15] [%] | logP ([16]; read-out: logP) | logP [16]
1 | C[C@@]1(c2ccc(F)cc2)O[C@@H]2CC3C4CCC5=CC(=O)CC[C@@H]5C4CC[C@]3(C)[C@]2(C(=O)CO)O1 (stereo not given in full) | 2.45 | 240 | 0.6 | 2.8 | 14 | 3.65 | 0.26 | 1.42 | 0.62 | 0.44 | 8.2 | 98 | 4.25 | 0.34 | 3.53 | – | –
2 | CC[C@@H]1C[C@H]2[C@@H]3CCC4=CC(=O)CC[C@@H]4[C@H]3CC[C@]2(C)[C@H]1C(=O)CF | 1.87 | 700 | 0.47 | 2.86 | 26.26 | 6.43 | 0.25 | 1.05 | 3.18 | 0.42 | 15.98 | 374 | 3.34 | 0.63 | 3.56 | – | –
3 | CC(=O)[C@@]12O[C@](C)(c3ccc(F)cc3)O[C@@H]1CC1C3CCC4=CC(=O)CC[C@]4(C)C3CC[C@@]12C (stereo not given in full) | 5.52 | 53 | 1.3 | 3.93 | 6.59 | 3.08 | 0.47 | 2.18 | 1.76 | 0.82 | 3.85 | 10 | 3.41 | 0.56 | 5.76 | – | –
4 | CCC(=O)[C@@]1(C)CC[C@H]2[C@@H]3CCC4=CC(=O)CCC4=C3CC[C@@]21C | 1 | 100 | – | – | – | – | – | – | – | – | – | 100 | – | – | – | – | –
5 | CC1(c2ccc(F)cc2)O[C@@H]2CC3C4CCC5=CC(=O)CC[C@@H]5C4CC[C@]3(C)[C@]2(C(=O)CF)O1 (stereo not given in full) | 4.36 | 282 | – | – | – | – | – | – | – | – | – | 65 | – | – | – | 5.48 | –
6 | C[C@]12CCC3C(CCC4=CC(=O)CC[C@@H]43)C1C[C@H]1OC(c3ccco3)O[C@]12C(=O)CO (stereo not given in full) | 0.96 and 0.76 | – | – | – | – | – | – | – | – | – | – | – | – | – | – | 4.01 | 3.78
